Measured values from ChEMBL document CHEMBL1121813, “Dihydrochalcone sweeteners. A study of the atypical temporal phenomena” (1981).

Legend:
Format in all cases: functional
[1] = organism: Homo sapiens; test: Sweet character at a concentration of 2000 ppm (mean value)
How it was run: (§1)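 Trained human sensory panel (Swartz method) tasted dilute aqueous solutions of the compounds, which had to be ≥95 weight percent pure and free of mutagenicity and toxicity. Taste character is reported as the mean value with 2S_m limits. Data deviating excessively at the 95% confidence level were rejected by the t-value method.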

[2] = organism: Homo sapiens; test: Intensity calculated on a weight basis relative to an 85500 ppm sucrose solution at a concentration of 2000 ppm (mean value)
How it was run: (§2)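 Trained human panel tasted aqueous solutions of purity-checked (≥95 weight percent) compounds cleared for mutagenicity and mouse oral toxicity. Weight-basis intensity I_w = perceived intensity × (85500 ppm sucrose / compound concentration in ppm). The mean is reported with 2S_m limits; data deviating excessively at 95% confidence were rejected by the t-value method.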

[3] = organism: Homo sapiens; test: Bitter character at a concentration of 2000 ppm (mean value)
How it was run: (§3)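 Trained human panel tasted aqueous solutions. Each judge reported whether there was an aftertaste and its character (sweet, bitter or bitter-sweet). The value is the percentage of judgments reporting a bitter aftertaste.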

[4] = organism: Homo sapiens; test: Percentage of judgments reporting an aftertaste at a concentration of 2000 ppm
How it was run: (§4)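 Trained judges tasted aqueous solutions of the compounds, which had to be ≥95 weight percent pure and to have passed mutagenicity and single oral dose toxicity screening. The value is the percentage of panel judgments reporting an aftertaste. Where given, its character is recorded as sweet, bitter or bitter-sweet.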

[5] = organism: Homo sapiens; test: Other taste character at a concentration of 2000 ppm (mean value)
How it was run: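 Trained human panel tasted aqueous solutions of each compound. Aftertaste is scored as the percentage of judgments reporting one, with its character coded sweet (s), bitter (b) or bitter-sweet (bs).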

[6] = organism: Homo sapiens; test: Number of taste judgments per compound
[7] = organism: Homo sapiens; test: Sweet / Bitter character at a concentration of 2000 ppm (mean value)
[8] = organism: Homo sapiens; test: Sour character at a concentration of 2000 ppm (mean value); how it was run: as §1
[9] = organism: Homo sapiens; test: Salty character at a concentration of 2000 ppm (mean value); how it was run: as §1
[10] = organism: Homo sapiens; test: Experimentally determined perceived intensity of compound at a concentration of 2000 ppm (mean value)
How it was run: (§5)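 Trained human sensory panel of judges tasted aqueous solutions of the compound. Samples had to be ≥95 weight % pure (HPLC, proton titration, Karl Fischer), non-mutagenic in five Salmonella typhimurium strains with and without microsomal activation, and non-toxic in a single-oral-dose mouse test. Perceived intensity (Ip) was read from time–intensity curves at 4- or 6-s intervals and averaged. Outliers at the 95% level were rejected by t-value. Values reported as mean (2Sm).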

[11] = organism: Homo sapiens; test: Intensity calculated on a molar basis relative to a 0.25 M sucrose solution at a concentration of 2000 ppm (mean value)
How it was run: (§6)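 Trained human judges tasted aqueous solutions of the test compound; compounds were first required to be ≥95 weight percent pure and free of mutagenicity (five Salmonella typhimurium strains, ± microsomal activation) and of single oral dose mouse toxicity. Molar intensity I_m = perceived intensity × (0.25 M sucrose / compound molar concentration). The mean is reported with 2S_m limits; outliers were rejected at 95% confidence by t-value.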

[12] = organism: Homo sapiens; test: Experimentally determined perceived intensity of compound at a concentration of 690 ppm (mean value); how it was run: as §5
[13] = organism: Homo sapiens; test: Sour character at a concentration of 244 ppm (mean value)
[14] = organism: Homo sapiens; test: Percentage of judgments reporting an aftertaste at a concentration of 244 ppm and character thereof; Bitter; how it was run: as §4
[15] = organism: Homo sapiens; test: Intensity calculated on a weight basis relative to an 85500 ppm sucrose solution at a concentration of 244 ppm (mean value); how it was run: as §2
[16] = organism: Homo sapiens; test: Experimentally determined perceived intensity of compound at a concentration of 244 ppm (mean value); how it was run: as §5
[17] = organism: Homo sapiens; test: Sweet / Bitter character at a concentration of 244 ppm (mean value)
[18] = organism: Homo sapiens; test: Sweet character at a concentration of 244 ppm (mean value)
[19] = organism: Homo sapiens; test: Salty character at a concentration of 244 ppm (mean value)
[20] = organism: Homo sapiens; test: Intensity calculated on a molar basis relative to a 0.25 M sucrose solution at a concentration of 244 ppm (mean value); how it was run: as §6
[21] = organism: Homo sapiens; test: Bitter character at a concentration of 244 ppm (mean value); how it was run: as §3
[22] = organism: Homo sapiens; test: Other taste character at a concentration of 244 ppm (mean value); how it was run: as §1
[23] = organism: Homo sapiens; test: Intensity calculated on a molar basis relative to a 0.25 M sucrose solution at a concentration of 249 ppm (mean value); how it was run: as §6
[24] = organism: Homo sapiens; test: Intensity calculated on a weight basis relative to an 85500 ppm sucrose solution at a concentration of 249 ppm (mean value); how it was run: as §2
[25] = organism: Homo sapiens; test: Sour character at a concentration of 249 ppm (mean value)
[26] = organism: Homo sapiens; test: Salty character at a concentration of 249 ppm (mean value)
[27] = organism: Homo sapiens; test: Sweet / Bitter character at a concentration of 249 ppm (mean value); 97/3
[28] = organism: Homo sapiens; test: Sweet character at a concentration of 249 ppm (mean value)
[29] = organism: Homo sapiens; test: Percentage of judgments reporting an aftertaste at a concentration of 249 ppm and character thereof; how it was run: as §4
[30] = organism: Homo sapiens; test: Experimentally determined perceived intensity of compound at a concentration of 249 ppm (mean value); how it was run: as §5
[31] = organism: Homo sapiens; test: Other taste character at a concentration of 249 ppm (mean value); how it was run: as §1
[32] = organism: Homo sapiens; test: Bitter character at a concentration of 249 ppm (mean value); how it was run: as §3
[33] = organism: Homo sapiens; test: Sweet / Bitter character at a concentration of 260 ppm (mean value); 94/6
[34] = organism: Homo sapiens; test: Salty character at a concentration of 260 ppm (mean value)
[35] = organism: Homo sapiens; test: Sour character at a concentration of 260 ppm (mean value)
[36] = organism: Homo sapiens; test: Intensity calculated on a weight basis relative to an 85500 ppm sucrose solution at a concentration of 260 ppm (mean value); how it was run: as §2
[37] = organism: Homo sapiens; test: Sweet character at a concentration of 260 ppm (mean value)
[38] = organism: Homo sapiens; test: Percentage of judgments reporting an aftertaste at a concentration of 260 ppm and character thereof; how it was run: as §4
[39] = organism: Homo sapiens; test: Bitter character at a concentration of 260 ppm (mean value); how it was run: as §3
[40] = organism: Homo sapiens; test: Intensity calculated on a molar basis relative to a 0.25 M sucrose solution at a concentration of 260 ppm (mean value); how it was run: as §6
[41] = organism: Homo sapiens; test: Experimentally determined perceived intensity of compound at a concentration of 260 ppm (mean value); how it was run: as §5
[42] = organism: Homo sapiens; test: Other taste character at a concentration of 260 ppm (mean value); how it was run: as §1
[43] = organism: Homo sapiens; test: Sour character at a concentration of 240 ppm (mean value); how it was run: as §1
[44] = organism: Homo sapiens; test: Percentage of judgments reporting an aftertaste at a concentration of 240 ppm and character thereof; how it was run: as §4
[45] = organism: Homo sapiens; test: Intensity calculated on a molar basis relative to a 0.25 M sucrose solution at a concentration of 240 ppm (mean value); how it was run: as §6
[46] = organism: Homo sapiens; test: Experimentally determined perceived intensity of compound at a concentration of 240 ppm (mean value); how it was run: as §5
[47] = organism: Homo sapiens; test: Other taste character at a concentration of 240 ppm (mean value); how it was run: as §1
[48] = organism: Homo sapiens; test: Salty character at a concentration of 240 ppm (mean value); how it was run: as §1
[49] = organism: Homo sapiens; test: Sweet character at a concentration of 240 ppm (mean value); how it was run: as §1
[50] = organism: Homo sapiens; test: Intensity calculated on a weight basis relative to an 85500 ppm sucrose solution at a concentration of 240 ppm (mean value); how it was run: as §2
[51] = organism: Homo sapiens; test: Sweet / Bitter character at a concentration of 240 ppm (mean value); 7/93
[52] = organism: Homo sapiens; test: Bitter character at a concentration of 240 ppm (mean value); how it was run: as §3

`COc1ccc(C2OC[C@@H]3OC(O)[C@@H](O)[C@H](O)[C@H]3O2)cc1O` (some centres not stated) showed a Taste character [1] of 0, an IW [2] of 10 and a Taste character [3] of 100. The Judgments [4] was 0, the Taste character [5] was 0 and the Judgments [6] was 1. It also gave a Taste character [7] of 0, a Taste character [8] of 0 and a Taste character [9] of 0. The IP [10] was 0.3 and the IM [11] was 10.
In the case of `COc1ccc(/C=C/C(=O)c2c(O)cc(OCC(=O)[O-])cc2O)cc1O.[Na+]`, the IP [12] is reported as 0 and the Judgments [6] is reported as 1.
`COc1ccc(CCC(=O)O)cc1O` gave a Taste character [13] of 69, a Judgments [14] of 50 and an IW [15] of 210. It also gave an IP [16] of 0.6, a Taste character [17] of 0 and a Judgments [6] of 8. For the same compound, the Taste character [18] was 0, the Taste character [19] was 0 and the IM [20] was 120. The Taste character [21] was 28 and the Taste character [22] was 3.
`COc1ccc(CCC(=O)c2c(O)cc(OCC(=O)CC(=O)[O-])cc2O)cc1O.[Na+]` was tested, and the IM [23] was 380, the IW [24] was 310 and the Taste character [25] was 0. The Taste character [26] was 0, the Taste character [27] was 97 and the Taste character [28] was 85. The Judgments [6] was 24, the Judgments [29] was 100 and the IP [30] was 0.89. The Taste character [31] was 12 and the Taste character [32] was 3.
`COc1ccc(CCC(=O)c2c(O)cc(OCC(=O)[O-])cc2O)cc1O.[Na+]` was tested, and the Taste character [33] was 94, the Taste character [34] was 0 and the Taste character [35] was 0. It also gave an IW [36] of 300, a Judgments [6] of 12 and a Taste character [37] of 76. It also gave a Judgments [38] of 100, a Taste character [39] of 5 and an IM [40] of 330. It also gave an IP [41] of 0.9 and a Taste character [42] of 19.
With `COc1ccc(CCCc2c(O)cc(O)cc2O)cc1O` the Taste character [43] was 0, the Judgments [44] was 0 and the IM [45] was 76. It also gave an IP [46] of 0.25, a Taste character [47] of 5 and a Taste character [48] of 0. The Taste character [49] was 7, the IW [50] was 89 and the Taste character [51] was 7. The Judgments [6] was 12 and the Taste character [52] was 88.
